Measured values of several laboratories.
Compare with care: the assays were run in different laboratories.
Target: Serine/threonine-protein kinase 36 (STK36, Homo sapiens, UniProt Q9NRP7)
Residues used in one study (Q9NRP7 1-1315): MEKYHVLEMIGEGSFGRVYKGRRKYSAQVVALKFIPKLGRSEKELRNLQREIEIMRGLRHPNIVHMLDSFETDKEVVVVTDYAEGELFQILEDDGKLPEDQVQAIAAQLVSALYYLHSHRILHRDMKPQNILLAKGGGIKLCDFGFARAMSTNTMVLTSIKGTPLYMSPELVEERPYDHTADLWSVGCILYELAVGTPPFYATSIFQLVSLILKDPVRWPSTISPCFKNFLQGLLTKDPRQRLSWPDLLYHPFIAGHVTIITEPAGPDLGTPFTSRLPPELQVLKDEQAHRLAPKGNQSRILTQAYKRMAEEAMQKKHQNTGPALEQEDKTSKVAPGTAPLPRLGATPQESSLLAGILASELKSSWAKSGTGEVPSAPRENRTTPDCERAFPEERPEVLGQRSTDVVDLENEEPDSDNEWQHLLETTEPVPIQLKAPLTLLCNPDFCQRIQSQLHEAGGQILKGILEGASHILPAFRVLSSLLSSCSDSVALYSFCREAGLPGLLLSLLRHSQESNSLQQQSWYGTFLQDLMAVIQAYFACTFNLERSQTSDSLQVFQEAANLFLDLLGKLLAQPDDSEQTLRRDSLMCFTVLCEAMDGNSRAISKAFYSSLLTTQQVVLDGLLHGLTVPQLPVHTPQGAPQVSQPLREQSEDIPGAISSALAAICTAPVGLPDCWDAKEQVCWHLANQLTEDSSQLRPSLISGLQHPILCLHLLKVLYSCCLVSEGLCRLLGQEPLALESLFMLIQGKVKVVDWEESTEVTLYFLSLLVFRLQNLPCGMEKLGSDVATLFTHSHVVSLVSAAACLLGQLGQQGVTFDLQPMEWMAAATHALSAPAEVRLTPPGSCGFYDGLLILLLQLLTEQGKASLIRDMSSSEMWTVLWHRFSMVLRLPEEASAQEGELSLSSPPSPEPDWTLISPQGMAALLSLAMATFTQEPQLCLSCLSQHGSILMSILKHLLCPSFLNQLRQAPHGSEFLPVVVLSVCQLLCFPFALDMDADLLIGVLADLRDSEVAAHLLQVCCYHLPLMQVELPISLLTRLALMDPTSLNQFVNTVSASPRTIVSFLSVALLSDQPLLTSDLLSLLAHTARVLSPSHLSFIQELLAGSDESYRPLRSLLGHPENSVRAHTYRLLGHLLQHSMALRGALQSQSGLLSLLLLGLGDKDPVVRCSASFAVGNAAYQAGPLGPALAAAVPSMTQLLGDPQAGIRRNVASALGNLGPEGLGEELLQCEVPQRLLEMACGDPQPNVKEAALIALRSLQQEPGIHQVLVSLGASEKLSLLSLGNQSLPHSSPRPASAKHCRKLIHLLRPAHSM

Compound | observed | technique | concentration | remaining binding
CN(CCCC(F)(F)F)c1nccc(-c2cnn3ncccc23)n1 | binding | – | 1 µM | 92%
CC(=O)Nc1c(C(C)=O)c(=O)n(C)c2nc(-c3ccc(Cl)cc3Cl)c(-c3ccc(Cl)cc3)cc12 | cell-free assay | competition with immobilised ligand | 1 µM | 92%
FC(F)(F)Oc1cccc(-c2cnc3ccc(-c4ccncc4)nn23)c1 | binding | competition with immobilised ligand | 5 µM | 95%
Cc1c[nH]c2nccc(Oc3c(F)cc(Nc4cc(Cl)nc(N)n4)cc3F)c12 | cell-free assay | competition with immobilised ligand | 0.1 µM | 85%
c1cnn2ncc(-c3ccnc(N4CCC45COC5)n3)c2c1 | binding | – | 1 µM | 76%
CNCc1ccccc1-c1csc([C@H](C)Nc2nc(C)nc3cc(OC)c(OC)cc23)c1 | cell-free assay | competition with immobilised ligand | 1 µM | 100%
COc1ccnn2ncc(-c3ccnc(N(C)C)n3)c12 | binding | – | 1 µM | 81%
CN1CCN(c2cnc3c(C4CCN(C(=O)c5ccc(OC(F)(F)F)cc5N)CC4)ncnc3c2)CC1 | cell-free assay | competition with immobilised ligand | 1 µM | 75%
COc1cnc(Nc2cccc(S(N)(=O)=O)c2)nc1N1CCN(c2ccccc2)CC1 | binding | competition with immobilised ligand | 1 µM | 88%
N[C@@H]1CCN(c2nccc(-c3cnn4ncccc34)n2)C1 | binding | – | 1 µM | 77%
O=C(c1ccc(Nc2ncc(Cl)c(-c3ccc(Cl)s3)n2)cc1)N1CCC(N2CCCC2)CC1 | binding | competition with immobilised ligand | 1 µM | 3.9%
O=C(Nc1c[nH]nc1C(=O)NC1CCNCC1)c1cc(F)cc(F)c1 | binding | competition with immobilised ligand | 1 µM | 100%
C=CC(=O)N1CCC(C(=O)NCC(=O)N2CCN(c3nc(-c4cnc(N)nc4C(F)F)nc(N4CCOCC4)n3)CC2)CC1 | binding | competition with immobilised ligand | 1 µM | 95%
CCC(=O)N[C@@H]1CC[C@H](C(=O)N(C)c2ccc(-c3nc4ccccc4o3)cc2)C1 | cell-free assay | competition with immobilised ligand | 1 µM | 82%
O=C(NCCCN1CCOCC1)c1ccc(Nc2ncc(Cl)c(-c3ccc(Cl)s3)n2)cc1 | binding | competition with immobilised ligand | 1 µM | 6.2%
F[C@@H]1CCN(c2nccc(-c3cnn4ncccc34)n2)C1 | binding | – | 1 µM | 90%
c1cncc(-c2cccc(Nc3nccc(NC4CCCCC4)n3)c2)c1 | binding | competition with immobilised ligand | 10 µM | 49%
O=C(c1ccc(Nc2nccc(-c3cc4ccccc4s3)n2)cc1)N1CCC(N2CCCC2)CC1 | binding | competition with immobilised ligand | 1 µM | 11%
C[C@@H]1CCN(c2nccc(-c3cnn4ncccc34)n2)C1 | binding | – | 1 µM | 87%
Cc1nc(N2CC[C@@H](O)C2)ncc1-c1cc(C(F)(F)F)cc2[nH]ncc12 | binding | competition with immobilised ligand | 1 µM | 100%
CN(C)c1nccc(-c2cnn3ncccc23)n1 | binding | – | 1 µM | 100%
CCN1CCN(Cc2ccc(C(=O)Nc3ccc(C)c(Oc4ccc5c(c4)CC(=O)N5)c3)cc2C(F)(F)F)CC1 | binding | competition with immobilised ligand | 1 µM | 81%
